# From ChEMBL document CHEMBL1255404, “Spread of OXA-48-encoding plasmid in Turkey and beyond” (2010)
# Legend:
# Format in all cases: functional
# Klebsiella pneumoniae [1] = test: Antimicrobial activity against Klebsiella pneumoniae isolate KpL expressing beta-lactamase OXA-48 by Etest method
# Klebsiella pneumoniae [2] = test: Antimicrobial activity against Klebsiella pneumoniae isolate Kp11978 expressing beta-lactamase OXA-48, SHV-2a and TEM-1 by Etest method
# Escherichia coli [3] = test: Antimicrobial activity against Escherichia coli isolate J53 harboring pA-1 containing beta-lactamase OXA-48 located within transposon Tn1999 by Etest method
# How it was run: (§1)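 β-Lactam MICs read with Etest strips. Strains are E. coli J53 recipient and J53 transconjugants carrying OXA-48-positive plasmids recovered from clinical enterobacterial isolates.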
# Klebsiella pneumoniae [4] = test: Antimicrobial activity against Klebsiella pneumoniae isolate KpB expressing OXA-48 and CTX-M-15 by Etest method
# Escherichia coli [5] = test: Antimicrobial activity against Escherichia coli isolate J53 harboring pBb containing beta-lactamase OXA-48 located within transposon Tn1999.2 by Etest method; how it was run: as §1
# Klebsiella pneumoniae [6] = test: Antimicrobial activity against Klebsiella pneumoniae isolate Kp3A expressing beta-lactamase OXA-48 by Etest method
# How it was run: (§2)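 MICs of β-lactams read from Etest strips. The test organisms are carbapenem-resistant, OXA-48-positive clinical Enterobacteriaceae isolates recovered from Turkey, Lebanon, Egypt, France and Belgium.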
# Escherichia coli [7] = test: Antimicrobial activity against Escherichia coli isolate J53 harboring p3A containing beta-lactamase OXA-48 located within transposon Tn1999 by Etest method; how it was run: as §1
# Klebsiella pneumoniae [8] = test: Antimicrobial activity against Klebsiella pneumoniae isolate Kp4A expressing beta-lactamase OXA-48 and CTX-M-15 by Etest method
# Klebsiella pneumoniae [9] = test: Antimicrobial activity against Klebsiella pneumoniae isolate Kp5A expressing beta-lactamase OXA-48 and SHV-5 by Etest method
# Klebsiella pneumoniae [10] = test: Antimicrobial activity against Klebsiella pneumoniae isolate Kp6A expressing beta-lactamase OXA-48 and TEM-150 by Etest method
# Escherichia coli [11] = test: Antimicrobial activity against Escherichia coli isolate J53 harboring p4A containing beta-lactamase OXA-48 located within transposon Tn1999 by Etest method; how it was run: as §1
# Escherichia coli [12] = test: Antimicrobial activity against Escherichia coli isolate J53 harboring p5A containing beta-lactamase OXA-48 located within transposon Tn1999 by Etest method; how it was run: as §1
# Escherichia coli [13] = test: Antimicrobial activity against Escherichia coli isolate J53 harboring p6A containing beta-lactamase OXA-48 located within transposon Tn1999 by Etest method; how it was run: as §1
# Klebsiella pneumoniae [14] = test: Antimicrobial activity against Klebsiella pneumoniae isolate Kp7A expressing beta-lactamase OXA-48 by Etest method; how it was run: as §2
# Escherichia coli [15] = test: Antimicrobial activity against Escherichia coli isolate J53 harboring p7A containing beta-lactamase OXA-48 located within transposon Tn1999 by Etest method; how it was run: as §1
# Klebsiella pneumoniae [16] = test: Antimicrobial activity against Klebsiella pneumoniae isolate KpI-1 expressing beta-lactamase OXA-48 and CTX-M-15 by Etest method
# Klebsiella pneumoniae [17] = test: Antimicrobial activity against Klebsiella pneumoniae isolate KpI-2 expressing beta-lactamase OXA-48 and CTX-M-15 by Etest method
# Escherichia coli [18] = test: Antimicrobial activity against Escherichia coli isolate J53 harboring pI-1 containing beta-lactamase OXA-48 located within transposon Tn1999.2 by Etest method; how it was run: as §1
# Escherichia coli [19] = test: Antimicrobial activity against Escherichia coli isolate J53 harboring pI-2 containing beta-lactamase OXA-48 located within transposon Tn1999.2 by Etest method; how it was run: as §1
# Klebsiella pneumoniae [20] = test: Antimicrobial activity against Klebsiella pneumoniae isolate KpBIC expressing beta-lactamase OXA-48 by Etest method; how it was run: as §2
# Escherichia coli [21] = test: Antimicrobial activity against Escherichia coli isolate TOP10 harboring pBIC containing beta-lactamase OXA-48 located within transposon Tn1999.2 by Etest method
# How it was run: (§3)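 β-Lactam MICs read with Etest strips. Strains are E. coli TOP10 host and TOP10 transformants made with plasmid DNA extract when conjugation failed. Transformants were selected on LB agar with ticarcillin 50 μg/ml.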
# Klebsiella pneumoniae [22] = test: Antimicrobial activity against Klebsiella pneumoniae isolate KpE expressing beta-lactamase OXA-48 and CTX-M-15 by Etest method
# Escherichia coli [23] = test: Antimicrobial activity against Escherichia coli isolate J53 harboring pE containing beta-lactamase OXA-48 located within transposon Tn1999.2 by Etest method; how it was run: as §1
# Klebsiella pneumoniae [24] = test: Antimicrobial activity against Klebsiella pneumoniae isolate KpBEL expressing beta-lactamase OXA-48 by Etest method; how it was run: as §2
# Escherichia coli [25] = test: Antimicrobial activity against Escherichia coli isolate J53 harboring pBEL containing beta-lactamase OXA-48 located within transposon Tn1999.2 by Etest method; how it was run: as §1
# Escherichia coli [26] = test: Antimicrobial activity against Escherichia coli isolate J53 harboring pL containing beta-lactamase OXA-48 located within transposon Tn1999.2 by Etest method; how it was run: as §1
# Providencia rettgeri = test: Antimicrobial activity against Providencia rettgeri isolate expressing beta-lactamase OXA-48 and TEM-101 by Etest method
# Escherichia coli [27] = test: Antimicrobial activity against Escherichia coli isolate TOP10 harboring pPR containing beta-lactamase and TEM-101 by Etest method; how it was run: as §3
# Enterobacter cloacae [28] = test: Antimicrobial activity against Enterobacter cloacae isolate 1 expressing beta-lactamase OXA-48 and SHV-5 by Etest method
# Escherichia coli [29] = test: Antimicrobial activity against Escherichia coli isolate J53 harboring pEnc1 containing beta-lactamase OXA-48 located within transposon Tn1999 by Etest method; how it was run: as §1
# Enterobacter cloacae [30] = test: Antimicrobial activity against Enterobacter cloacae isolate 2 expressing beta-lactamase OXA-48 and SHV-5 by Etest method
# Escherichia coli [31] = test: Antimicrobial activity against Escherichia coli isolate J53 harboring pEnc2 containing beta-lactamase OXA-48 located within transposon Tn1999 by Etest method; how it was run: as §1
# Citrobacter freundii = test: Antimicrobial activity against Citrobacter freundii isolate expressing beta-lactamase OXA-48 by Etest method
# Escherichia coli [32] = test: Antimicrobial activity against Escherichia coli isolate J53 harboring pCF containing beta-lactamase OXA-48 located within transposon Tn1999 by Etest method; how it was run: as §1
# Escherichia coli [33] = test: Antimicrobial activity against Escherichia coli isolate A expressing beta-lactamase OXA-48 and TEM-150 by Etest method
# Escherichia coli [34] = test: Antimicrobial activity against Escherichia coli isolate J53 harboring pEcA containing beta-lactamase OXA-48 located within transposon Tn1999.2 by Etest method; how it was run: as §1
# Escherichia coli [35] = test: Antimicrobial activity against Escherichia coli isolate J53 by Etest method; how it was run: as §1
# Escherichia coli [36] = test: Antimicrobial activity against Escherichia coli isolate TOP10 by Etest method; how it was run: as §3
smiles,measurement,setting,value
C[C@@H](O)[C@H]1C(=O)N2C(C(=O)O)=C(S[C@@H]3CN[C@H](C(=O)Nc4cccc(C(=O)O)c4)C3)[C@H](C)[C@H]12,MIC,Klebsiella pneumoniae [1],> 16 µg/mL
same,MIC,Klebsiella pneumoniae [2],64 µg/mL
same,MIC,Escherichia coli [3],0.19 µg/mL
same,MIC,Klebsiella pneumoniae [4],> 32 µg/mL
same,MIC,Escherichia coli [5],0.25 µg/mL
same,MIC,Klebsiella pneumoniae [6],> 32 µg/mL
same,MIC,Escherichia coli [7],0.25 µg/mL
same,MIC,Klebsiella pneumoniae [8],> 32 µg/mL
same,MIC,Klebsiella pneumoniae [9],> 32 µg/mL
same,MIC,Klebsiella pneumoniae [10],> 32 µg/mL
same,MIC,Escherichia coli [11],0.12 µg/mL
same,MIC,Escherichia coli [12],0.12 µg/mL
same,MIC,Escherichia coli [13],0.12 µg/mL
same,MIC,Klebsiella pneumoniae [14],> 32 µg/mL
same,MIC,Escherichia coli [15],0.19 µg/mL
same,MIC,Klebsiella pneumoniae [16],24 µg/mL
same,MIC,Klebsiella pneumoniae [17],24 µg/mL
same,MIC,Escherichia coli [18],0.25 µg/mL
same,MIC,Escherichia coli [19],0.25 µg/mL
same,MIC,Klebsiella pneumoniae [20],2 µg/mL
same,MIC,Escherichia coli [21],0.5 µg/mL
same,MIC,Klebsiella pneumoniae [22],3 µg/mL
same,MIC,Escherichia coli [23],3 µg/mL
same,MIC,Klebsiella pneumoniae [24],4 µg/mL
same,MIC,Escherichia coli [25],2 µg/mL
same,MIC,Escherichia coli [26],4 µg/mL
same,MIC,Providencia rettgeri,> 32 µg/mL
same,MIC,Escherichia coli [27],0.75 µg/mL
same,MIC,Enterobacter cloacae [28],0.5 µg/mL
same,MIC,Escherichia coli [29],0.125 µg/mL
same,MIC,Enterobacter cloacae [30],0.75 µg/mL
same,MIC,Escherichia coli [31],0.19 µg/mL
same,MIC,Citrobacter freundii,> 32 µg/mL
same,MIC,Escherichia coli [32],0.25 µg/mL
same,MIC,Escherichia coli [33],> 32 µg/mL
same,MIC,Escherichia coli [34],0.25 µg/mL
same,MIC,Escherichia coli [35],0.06 µg/mL
same,MIC,Escherichia coli [36],0.06 µg/mL
CO/N=C(\C(=O)N[C@@H]1C(=O)N2C(C(=O)[O-])=C(C[N+]3(C)CCCC3)CS[C@H]12)c1csc(N)n1,MIC,Klebsiella pneumoniae [1],0.12 µg/mL
same,MIC,Klebsiella pneumoniae [4],> 512 µg/mL
same,MIC,Escherichia coli [5],< 0.5 µg/mL
same,MIC,Klebsiella pneumoniae [6],0.5 µg/mL
same,MIC,Escherichia coli [11],0.12 µg/mL
same,MIC,Escherichia coli [12],0.12 µg/mL
same,MIC,Escherichia coli [13],0.12 µg/mL
same,MIC,Klebsiella pneumoniae [14],0.5 µg/mL
same,MIC,Escherichia coli [15],0.5 µg/mL
same,MIC,Escherichia coli [18],0.12 µg/mL
same,MIC,Escherichia coli [19],0.12 µg/mL
same,MIC,Klebsiella pneumoniae [20],0.5 µg/mL
same,MIC,Escherichia coli [21],0.5 µg/mL
same,MIC,Escherichia coli [23],0.12 µg/mL
same,MIC,Klebsiella pneumoniae [24],0.12 µg/mL
same,MIC,Escherichia coli [25],0.12 µg/mL
same,MIC,Escherichia coli [26],0.06 µg/mL
same,MIC,Escherichia coli [27],0.5 µg/mL
same,MIC,Escherichia coli [32],0.12 µg/mL
same,MIC,Escherichia coli [34],0.12 µg/mL
same,MIC,Escherichia coli [35],0.03 µg/mL
C[C@H]1[C@H](NC(=O)/C(=N\OC(C)(C)C(=O)O)c2csc(N)n2)C(=O)N1S(=O)(=O)O [AZTREONAM],MIC,Klebsiella pneumoniae [1],0.06 µg/mL
same,MIC,Escherichia coli [5],< 0.12 µg/mL
same,MIC,Klebsiella pneumoniae [6],0.06 µg/mL
same,MIC,Escherichia coli [7],0.06 µg/mL
same,MIC,Escherichia coli [11],0.06 µg/mL
same,MIC,Escherichia coli [12],0.06 µg/mL
same,MIC,Escherichia coli [13],0.06 µg/mL
same,MIC,Klebsiella pneumoniae [14],0.06 µg/mL
same,MIC,Escherichia coli [15],0.06 µg/mL
same,MIC,Escherichia coli [18],0.06 µg/mL
same,MIC,Escherichia coli [19],0.06 µg/mL
same,MIC,Klebsiella pneumoniae [20],0.06 µg/mL
same,MIC,Escherichia coli [23],0.06 µg/mL
same,MIC,Klebsiella pneumoniae [24],0.06 µg/mL
same,MIC,Escherichia coli [25],0.06 µg/mL
same,MIC,Escherichia coli [26],0.06 µg/mL
same,MIC,Escherichia coli [27],0.06 µg/mL
same,MIC,Escherichia coli [29],0.06 µg/mL
same,MIC,Escherichia coli [31],0.06 µg/mL
same,MIC,Escherichia coli [32],0.06 µg/mL
same,MIC,Escherichia coli [34],0.06 µg/mL
